Compound activity (PubChem BioAssay)
AI-2 QS modul = Vibrio harveyi AI-2 quorum sensing modulation; 0.4% of 300,000 active; Vibrio harveyi JMH597 AI-2 luminescence/OD600 ratio, 9 h; active compounds read low; strain lacks LuxN and CqsS sensors; 0 = neutral-control median; activity change, % at 7.5 µM; in the data active = activity change below about -75%, passing the limit was not always enough;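 note: luminescence divided by OD600 gain over 9 h not by final OD600 alone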
HIF activator = HIF pathway transcriptional activation; 0.32% of 300,000 active; activation, % at 7.5 µM (by protocol); U2OS HRE-luciferase reporter, luminescence; normalized: DMSO 0%, desferrioxamine 100%;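 active = mean activation of at least 10% of the iron chelator positive control signal, with at least half of replicates also reaching 10%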
T cruzi inh = T. cruzi replication inhibition; T. cruzi beta-gal in NIH3T3, luminescence, 90 h; inhibition, % (no concentration beside the values); 1.4% of 300,000 active; AID 1885;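 active = mean inhibition across valid replicates above about 55%, limit read from the data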;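 note: signal also drops with host cell toxicity which is not excluded here; 0% = plate median of DMSO wells and 100% = zero luminescence signal; higher percent means less beta-gal luminescence so fewer parasites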
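Read-out: Parasite load inhibition, % | Test system: Mouse NIH/3T3 fibroblasts infected with β-gal-expressing T. cruzi Tulahuen C4 | Amount: 5,000 cells/well | Medium: DMEM, 2% fetal bovine serum | Signal: GalScreen β-gal luminescence, detergent lysis, 60 min | Timing: 3 h attach, ≥90 h co-culture | Also added: Tulahuen C4 trypomastigotes, 5000/well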
ARNT-TACC3 inh = disruptors of human ARNT/TACC3 interaction; inhibition, % at 9.99 µM; AlphaScreen His-ARNT PAS-B/GST-TACC3 binding, luminescence; TACC3 fragment carries E629A point mutation; AID 623870; 0.66% of 390,000 active; Q9Y6A5;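 active = mean inhibition of replicates at least 50% and at least half of replicates each reaching 50%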;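 note: 0% = complete ARNT plus TACC3 wells and 100% = ARNT alone without TACC3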
The depositor's hits bear a star; · = no result given; + = active, no number. A selection: hits, their analogues and other compounds. The true share with any hit is near 2%.

SMILES | AI-2 QS modul | HIF activator | T cruzi inh | ARNT-TACC3 inh
COc1ccc(-c2cc(C3CCN(CC(O)C(F)(F)F)CC3)[nH]n2)cc1 (centres undefined) | 1 | -1 | 1 | 2
Cc1ccc(C)c(C2=CSC3=NS(=O)(=O)CCN23)c1 | 19 | 3 | 6 | -4
CCS(=O)(=O)c1ccc(-c2cccc(NC(=O)COc3ccccc3)c2)nn1 | 39 | 60* | -11 | ·
NS(=O)(=O)c1ccc(Nc2nc(-c3cccc([N+](=O)[O-])c3)cs2)cc1 | 2 | -6 | 58* | ·
C[C@@H]1CCCCO[C@H](CN(C)S(=O)(=O)c2ccc(F)cc2)[C@@H](C)CN([C@@H](C)CO)C(=O)c2cc(NC(=O)Nc3ccccc3)ccc2O1 | · | · | · | -10
COc1cc(O)c(C(CCN2CCOCC2)c2ccc3c(c2)OCO3)c(OC)c1 (centres undefined) | 26 | 1 | -7 | 0
O=C1C(C=NCc2ccccn2)=C(O)c2ccccc21 | 10 | 2 | -11 | 66*
Cc1noc(C)c1S(=O)(=O)Nc1ccc2c(c1)C(=O)N([C@@H](C)CO)C[C@@H](C)[C@H](CN(C)C(=O)Nc1ccc(F)cc1)OCCCC[C@@H](C)O2 | · | · | · | 1
CCNS(=O)(=O)c1ccc(NC(=S)N2CCc3ccccc32)cc1 | 20 | 0 | 11 | 53*
CCS(=O)(=O)C(C)(CCl)C(=O)Nc1ccc(C(=O)OC)cc1 (centres undefined) | 13 | 0 | -6 | +
O=C1C(Cl)=C(NCCN2CCCCC2)C(=O)c2ccccc21 | 23 | -2 | 67* | 23
CCc1nnc(SCc2ccc(OC)c(Br)c2)n1N | 5 | 0 | -4 | 0
Cc1cc(C(=O)COC(=O)Cc2n[nH]c(=O)c3ccccc23)c(C)n1-c1ccc2c(c1)OCCO2 | 24 | -1 | 69* | 3
O=C(COC(=O)c1ccccn1)c1cccc(Br)c1 | 2 | 0 | -5 | 50*
Cc1noc(C)c1CCC(=O)NC1CCCN(Cc2ccc(Cl)cc2)C1 (centres undefined) | 22 | 0 | 36 | 46*
Cc1ccc(CNC(=O)CCC2CCCN(Cc3cccc4ncccc34)C2)o1 (centres undefined) | 11 | 0 | 66* | 5
COc1ccc(/C=C2\SC(=O)N(CCC(=O)N(C)C3CCS(=O)(=O)C3)C2=O)cc1 (centres undefined) | 23 | 64* | 1 | 5
CO[C@H]1CN(C)C(=O)c2cc(NS(=O)(=O)c3cccc(F)c3)ccc2OC[C@@H](C)NC[C@@H]1C | · | · | · | -6
CCn1c(C)c(/C=N/Nc2nc3ccccc3s2)c2ccccc21 | 40 | 2 | 69* | -1
CC1=CC(C)(C)Nc2ccc(OC(=O)CN3C(=O)CCC3=O)cc21 | 10 | -2 | 56* | -2
CCCCCOc1ccc(Br)cc1/C(C)=N/NC1=NCCN1 | -2 | 1 | 55* | 22
C[C@@H]1CN([C@H](C)CO)C(=O)c2cc(NC(=O)Nc3ccccc3)ccc2O[C@@H](C)CCCCO[C@H]1CN(C)S(=O)(=O)c1cn(C)cn1 | · | · | · | 3
CCCNC(=O)C[C@@H]1CC[C@@H]2[C@H](COc3ccc(NC(=O)c4ccc5c(c4)OCO5)cc3C(=O)N2C)O1 | · | · | · | -1
CC=Cc1ccc2n(c1=O)C[C@H]1[C@H](CO)[C@@H](C(=O)N3CCc4ccccc4C3)N(C(=O)C3CC3)[C@@H]21 (mixture of isomers) | · | · | · | 7
C[C@@H]1CCCCO[C@@H](CN(C)C(=O)CCCN(C)C)[C@H](C)CN([C@H](C)CO)C(=O)c2cc(NC(=O)CCC(F)(F)F)ccc2O1 | · | · | · | -14
SMILES | AI-2 QS modul | HIF activator | T cruzi inh | ARNT-TACC3 inh
COc1cc(NC(=O)c2ccc([N+](=O)[O-])o2)ccc1NC(=O)c1ccco1 | 27 | -1 | 30 | -5
Cc1nc(NC(=O)c2ccco2)sc1-c1csc(Nc2ccc(Cl)cc2Cl)n1 | 30 | 0 | 59* | ·
CN(C)CCN(C(=O)c1ccc(S(=O)(=O)N2CCCC2)cc1)c1nc2ccc(Br)cc2s1 | 21 | 2 | 57* | -10
C[C@H]1CN([C@@H](C)CO)C(=O)c2cc(NS(=O)(=O)c3ccccc3)ccc2O[C@@H]1CN(C)S(=O)(=O)c1cn(C)cn1 | · | · | · | -16
O=C(C#Cc1cccc([N+](=O)[O-])c1)c1ccccc1 | -55 | 2 | 51 | -4
Cc1ccc(S(=O)(=O)N[C@@H]2C=C[C@@H](CC(=O)N3CCC(Cc4ccccc4)CC3)O[C@H]2CO)cc1 | · | · | · | -11
C[C@@H]1CCCCO[C@H](CN(C)S(=O)(=O)c2ccc(F)cc2)[C@@H](C)CN([C@H](C)CO)C(=O)c2cc(NC(=O)CCCN(C)C)ccc2O1 | · | · | · | -6
O=C(C[C@H]1CC[C@@H]2[C@H](COC[C@H](O)CN2C(=O)c2ccc3c(c2)OCO3)O1)NCCN1CCCCC1 | · | · | · | -6
S=C(NC1CCCCC1)N1CCn2cccc2C1c1cccnc1 (centres undefined) | 3 | -1 | 55* | 11
O=C(N/N=C/c1ccccc1O)c1cc(=O)[nH]c2ccccc12 | 24 | 11* | -7 | ·
C[C@@H]1CN([C@H](C)CO)C(=O)c2cc(NS(=O)(=O)c3ccccc3)ccc2O[C@@H]1CN(C)S(=O)(=O)c1cn(C)cn1 | · | · | · | -11
CC12CCC(C(=O)N(CSC(=S)N/N=C\c3ccccc3O)C1=O)C2(C)C (centres undefined) | 1 | 0 | -45 | 66*
C[C@H]1CN([C@@H](C)CO)C(=O)CCCn2nncc2CO[C@@H]1CN(C)Cc1cccnc1 | · | · | · | -5
CN(C)c1ccc(/C=N/N(CCC(=O)NC(C)(C)C)C2=NS(=O)(=O)c3ccccc32)cc1 | 23 | -1 | 21 | -3
CCCCN(CC)S(=O)(=O)c1ccc(C(=O)N(CCCN(C)C)c2nc3cc(C)cc(C)c3s2)cc1 | 10 | 1 | 67* | 13
CCC(C)NCCOCCOc1ccc(Cl)cc1Br (centres undefined) | 13 | 1 | 72* | -3
O=C1c2cccnc2C(=O)N1CO | 16 | 0 | -16 | 11
COCC#Cc1ccc([C@@H]2[C@H](CO)N3CCCCN(C(=O)Nc4cc(F)ccc4F)C[C@@H]23)cc1 | · | · | · | 9
Oc1ccc(CNc2ccc(F)cc2)c2cccnc12 | 6 | 2 | 55* | ·
Cc1cc(N2CCCC2)nc2ccc(NC(=S)NCCCN3CCC(C)CC3)cc12 | 22 | 1 | 60* | 10
O=c1[nH][nH]cc1C=Nc1ccc(Cl)cc1Cl | 25 | 0 | 10 | -3
Cc1cc(NC(=O)CSc2nnc(CNC(=O)c3cccc(C(F)(F)F)c3)o2)no1 | 15 | 0 | -12 | 46*
COc1ccc(CC2(CO)CCN(Cc3nc(C(C)C)cs3)CC2)cc1 | 22 | 0 | 68* | 25
O=C(N[C@@H]1C=C[C@@H](CC(=O)N2CCc3ccccc3C2)O[C@@H]1CO)C1CC1 | · | · | · | 30
COc1ccc(C#Cc2cnc3c(c2)C(=O)N([C@@H](C)CO)C[C@@H](C)[C@H](CN(C)C(=O)c2ccccc2F)O3)cc1 | · | · | · | 2
